Bioassay records (PubChem)
STAT1 activator: activators of IFN-gamma induced STAT1 signaling; NIH 3T3 STAT1-luciferase reporter, luminescence; 100% = IFN-gamma alone, no compound; activation (% of control), % at 5.5 µM; 200,000 tested, 2.6% active;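 active = activation above the screen-wide mean activation plus 3 SD, cut at about 130% in these data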;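 note: raw ratio to IFN-gamma control signal so 100% means no change and 0% no light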
STAT1 blocker: STAT1 signaling inhibition; AID 920; inhibition, % at 5.5 µM; 200,000 tested, 0.35% active; NIH 3T3 STAT1-luciferase reporter, IFN-gamma, luminescence;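 active = inhibition above a set limit, the mean inhibition across all tested compounds plus 3 SD, cut at about 34% in these data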;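 note: 0% = IFN-gamma with DMSO and 100% = IFN-gamma with 300 µM nifuroxazide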
STAT3 activator: STAT3 signaling activation; activation (% of control), % at 5.6 µM; 190,000 tested, 0.91% active; U3A cells, IL-6 STAT3-luciferase reporter, luminescence; 100% = signal with IL-6 EC80 alone;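 active = activation above the screen-wide mean of compound activation plus 3 SD, cut at about 130% in these data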;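 note: 0% = background luminescence of wells with medium and substrate only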
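Material: STAT3-luciferase reporter U3A cells. Controls: IL-6-treated wells, 100% activation. Read-out: % activation versus median of IL-6-stimulated wells. Probe or stimulus: IL-6 stimulus at 33 ng/mL final. Timing: compound 1 h, then IL-6 6 h at 37 °C. Signal: reporter luminescence signal.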
STAT3 inh-1: inhibitors of IL-6 induced STAT3 signaling. U3A cells, IL-6 STAT3-luciferase reporter, luminescence; host cell line lacks STAT1. inhibition, % at 5.5 µM. 190,000 tested, 0.89% active. AID 862;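 active = inhibition above the mean inhibition across all screened compounds plus 3 SD, cut at about 44% in these data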;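 note: 0% = DMSO only wells and 100% = 100 µM nifuroxazide control wells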
STAT3 inh-2: STAT3 inhibition, confirmation assay. shares compounds with STAT3 inh-1. U3A cells, IL-6 STAT3 luciferase reporter, luminescence; cell line lacks STAT1. inhibition, % at 5.7 µM. 1,200 tested, 45% active. AID 1265;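 active = inhibition above the hit cutoff computed for the primary STAT3 screen, cut at about 44% in these data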;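 note: 0% = IL-6 plus DMSO and 100% = IL-6 plus nifuroxazide control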
NFkB inh STAT3ct: NF-kappaB inhibition in STAT3 inhibitor counter-screen. shares compounds with STAT3 inh-1. HEK293T NF-kB luciferase reporter, TNF-alpha induced. inhibition, % at 5.7 µM. 1,200 tested, 36% active. AID 1308;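 active = inhibition above the mean of solvent-only control wells plus 3 SD, cutoff set per campaign, cut at about 13% in these data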;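 note: 0% = TNF-alpha with DMSO and 100% = TNF-alpha with MG high control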
STAT1 inh 2: STAT1 inhibition in STAT3 inhibitor counter-screen; NIH 3T3 STAT1-luciferase reporter, IFN-gamma induced, luminescence; AID 1317; 1,200 tested, 27% active; shares compounds with STAT3 inh-1; inhibition, % at 5.7 µM;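 active = inhibition above the mean plus 3 SD of solvent-only control wells, limit set per screening run, cut at about 16% in these data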;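 note: 0% = DMSO with IFN-gamma and 100% = nifuroxazide control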
Active calls of the source: *; . = no result given. Hits are enriched below; roughly 4.3% of the tested compounds scored in any of these assays.

SMILES	STAT1 activator	STAT1 blocker	STAT3 activator	STAT3 inh-1	STAT3 inh-2	NFkB inh STAT3ct	STAT1 inh 2
Cc1cc(C(=O)Nc2nc3c(s2)CCCC3)cs1	136.0*	-36.6	60.1	52.0*	21.0	-41.0	-137.1
COc1ccc(NS(=O)(=O)c2cccc(-c3nnc4n3CCCCC4)c2)cc1	101.8	-2.0	106.5	-5.1	.	.	.
Cc1nc2ccccc2cc1OCc1ccc(Cl)cc1	89.4	11.8	46.1	70.6*	80.3*	13.4*	4.1
O=C(Nc1ccc(S(=O)(=O)N2CCCCC2)cc1)c1ccc(CN2CCOCC2)cc1	85.8	11.6	33.2	82.8*	79.8*	28.6*	9.2
CCOC(=O)C(C)Sc1ncc(-c2ccccc2)cn1 (stereo unspecified)	106.5	-7.6	95.5	7.5	.	.	.
COCCCNS(=O)(=O)c1ccc2c(c1)CCN2C(C)=O	97.7	-3.6	99.9	0.2	.	.	.
COc1cc2c(cc1NC(=O)C(c1ccccc1)c1ccccc1)CCCC2	106.1	-6.1	105.4	-5.3	.	.	.
CCOC(=O)CN1C(=O)C2(OCCCO2)c2ccccc21	104.5	-4.9	106.2	-4.8	.	.	.
CC(C)Cn1c(N)c(C(=O)CSc2ccccc2)c(=O)n(C)c1=O	99.2	0.9	62.1	44.8*	44.0*	-4.5	-1.1
CN(C)/C=N/NC(=O)c1ccc(Cl)cc1	104.4	-5.4	98.0	4.9	.	.	.
COc1ccc(C(=O)Nc2ccccc2C(=O)N/N=C/c2ccco2)cc1	74.4	29.0	60.4	48.5*	2.2	17.9*	20.0*
C/C(N)=C(/C#N)C(=O)COC(=O)[C@@H](NC(=O)c1ccccc1Cl)C(C)C	98.9	2.9	98.0	7.3	.	.	.
Nc1ccc(C(=O)Nc2nc3ccccc3s2)cc1	125.0	-27.9	61.6	51.1*	1.9	-40.1	-172.8
Cc1ccc(-c2nn(-c3ccccc3)cc2/C=N/NC(=O)c2ccc(Br)o2)cc1	103.3	-3.7	68.8	45.8*	28.4	9.5	-11.5
O=C(/C=C/Nc1ccccc1)c1ccccc1	69.5	33.1	46.0	67.3*	35.6	-4.7	-56.6
Cc1ccsc1/C=C1\CCc2ccccc2C1=O	70.7	31.7	34.5	78.2*	48.3*	10.7	-40.4
CSc1ccccc1C(=O)Nc1ncc(C)s1	108.2	-8.9	96.2	8.9	.	.	.
O=C(Cn1cnc2ccccc21)Nc1ccc(SC(F)F)cc1	78.7	21.6	39.9	73.1*	65.4*	21.4*	15.9
CC(C)Cn1c(N)c(C(=O)COC(=O)c2ccc(Cl)cc2)c(=O)n(C)c1=O	85.2	16.5	75.3	30.7	.	.	.
Cc1cc(/C=C2\Cc3ccccc3C2=O)c(C)n1-c1ccccc1	103.7	-4.2	41.5	70.6*	23.1	-15.3	-100.5
Cn1c(=O)c(C(=O)Nc2ncccc2O)c(O)c2ccccc21	90.2	11.0	104.0	1.7	.	.	.
Oc1ccccc1Nc1nc(NCC2CCCO2)c2ccccc2n1 (stereo unspecified)	96.4	4.0	63.7	50.1*	33.3	-7.4	0.5
O=C(/C=C/Nc1ccc(F)cc1Br)c1ccccc1	84.0	18.0	27.3	86.3*	76.1*	62.4*	33.0*
Clc1ccc(CSc2ccc(-c3ccco3)nn2)cc1	121.8	-24.9	96.9	7.2	.	.	.
Cc1ccc(-c2cc3ccccc3nc2N2CCCC2)cc1	97.7	2.5	111.4	-8.0	.	.	.
SMILES	STAT1 activator	STAT1 blocker	STAT3 activator	STAT3 inh-1	STAT3 inh-2	NFkB inh STAT3ct	STAT1 inh 2
CCOC(=O)N1CCN(C(=O)C2CCCN(Cc3nc(-c4ccc(Cl)cc4)oc3C)C2)CC1 (stereo unspecified)	89.8	11.3	42.6	74.4*	60.1*	22.7*	-15.5
Oc1ccccc1/C=N/Nc1cc(N2CCCC2)nc(N2CCCC2)n1	100.5	-0.5	86.1	12.0	.	.	.
CC(C)Cn1c(N)c(C(=O)COC(=O)CC23CC4CC(CC(C4)C2)C3)c(=O)n(C)c1=O	78.9	23.0	41.3	69.9*	72.6*	23.7*	24.0*
CCOC(=O)c1c(NC(=O)CSc2nc3nc(C)cc(C)n3n2)sc(CC)c1C	97.0	3.4	96.8	1.4	.	.	.
CC(=O)Nc1ccc(C(=O)CSc2nnnn2C2CCCC2)cc1	99.8	-1.8	94.3	13.4	.	.	.
CCOC(=O)N1CCC(NC(=O)C2CCCN(Cc3nc(-c4cccc(Cl)c4)oc3C)C2)CC1 (stereo unspecified)	76.9	25.5	60.1	53.6*	38.3	13.4*	24.0*
O=C1C2C3c4ccccc4C(c4ccccc43)C2c2nc3ccccc3n21 (stereo unspecified)	93.4	3.2	48.2	64.2*	58.7*	12.4	-2.2
O=C1C(C=Nc2ccccc2O)=C(O)c2ccccc21	98.2	2.0	58.5	49.3*	-57.2	-30.2	-10.7
CCCCc1ccc(NC(=O)c2cnccn2)cc1	74.5	26.0	48.4	62.5*	28.9	-23.3	-65.9
Cc1ccc(CC(=O)Nc2ccncc2)cc1	73.3	28.8	61.6	46.3*	51.7*	10.7	24.0*
O=C(Nc1ccc2c(c1)nc1n2CCSC1)c1ccco1	96.2	4.1	50.6	63.2*	23.7	-16.4	-38.5
CCCOc1ccc(CSc2nc3ccccc3[nH]2)cc1	92.1	8.6	50.0	59.1*	47.9*	-1.3	-16.2
CC1CCN(c2nc3ccc(C(=O)N4CCN(Cc5ccc6c(c5)OCO6)CC4)cc3s2)CC1	119.7	-21.8	64.8	49.2*	25.6	-9.4	-49.4
S=C(c1ccc(-c2cccc(Cl)c2)o1)N1CCOCC1	115.1	-14.6	109.9	-7.4	.	.	.
C/C(=N\NC(=O)c1ccccc1O)c1cccs1	114.1	-14.3	50.8	60.7*	29.5	-1.7	-8.1
O=C(Cc1ccc(Cl)cc1)Nc1ccncc1	77.4	23.0	57.9	52.4*	55.5*	16.7*	20.9*
CCC(CC)NC(=O)CCCSc1nc2ccccc2[nH]1	95.2	3.6	102.2	-0.2	.	.	.
C/C(=N/NC(=O)c1cc(C2CC2)[nH]n1)c1cccs1	76.4	25.5	36.0	76.3*	51.8*	19.1*	-7.8
O=C(COC(=O)/C=C/c1cccs1)Nc1ccc2ccccc2c1	101.1	-1.2	99.9	0.5	.	.	.
Cc1cc(C=C2C(=O)c3ccccc3C2=O)c(C)n1-c1ccccc1	88.2	13.2	42.8	74.9*	13.3	6.5	-19.4
CCCOc1ccc(/C=N/NC(=S)Nc2ccccc2[N+](=O)[O-])c(O)c1	97.5	2.8	24.0	92.0*	48.5*	-10.6	-8.2
O=C(Nc1ccccc1)c1ccc(Br)o1	107.0	-7.6	94.3	3.9	.	.	.
CCNC(=S)SCCOc1ccccc1C	100.0	-0.1	94.3	7.0	.	.	.
